pIC50: −log10 of the molar value.
Tests used:
[1] = molecular target: Cyclin-dependent kinase 2 (Homo sapiens, UniProt P24941); experiment: Inhibition of human CDK2 expressed in sf9 insect cells
Clostridioides difficile [2] = experiment: Antimicrobial activity against Clostridioides difficile ATCC BAA 1801 assessed as reduction in microbial growth after 48 hrs by broth microdilution method; format: functional
Method in brief: (§1)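 Broth microdilution: a 0.5 McFarland suspension was diluted in brain heart infusion supplemented (BHIS) broth to ~5 × 10^5 CFU/mL. Agents were serially diluted and plates incubated anaerobically at 37°C for 48 h.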

Bacteroides fragilis [3] = experiment: Antibacterial activity against Bacteroides fragilis HM-709 assessed as reduction in microbial growth after 48 hrs by broth microdilution method; format: organism-based
Method in brief: (§2)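 Gut commensal MICs by broth microdilution: a 0.5 McFarland suspension was diluted to ~5 × 10^5 CFU/mL in BHIS broth (Bacteroides) or MRS broth (Lactobacillus). Agents were serially diluted and incubated 48 h at 37°C. MIC was read by visual inspection of growth.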

Clostridioides difficile [4] = experiment: Antimicrobial activity against Clostridioides difficile ATCC 43255 assessed as reduction in microbial growth after 48 hrs by broth microdilution method; format: functional; method in brief: as §1
Clostridioides difficile [5] = experiment: Antimicrobial activity against Clostridioides difficile NR-32883 P2 assessed as reduction in microbial growth after 48 hrs by broth microdilution method; format: functional; method in brief: as §1
Clostridioides difficile [6] = experiment: Antimicrobial activity against Clostridioides difficile NR-13432 isolate 6 assessed as reduction in microbial growth after 48 hrs by broth microdilution method; format: functional; method in brief: as §1
Phocaeicola dorei = experiment: Antibacterial activity against Bacteroides dorei HM-719 assessed as reduction in microbial growth after 48 hrs by broth microdilution method; format: organism-based; method in brief: as §2
Clostridioides difficile [7] = experiment: Antimicrobial activity against Clostridioides difficile NR-32904 P30 assessed as reduction in microbial growth after 48 hrs by broth microdilution method; format: functional; method in brief: as §1
Clostridioides difficile [8] = experiment: Antimicrobial activity against Clostridioides difficile NR-13435 isolate 9 assessed as reduction in microbial growth after 48 hrs by broth microdilution method; format: functional; method in brief: as §1
Clostridioides difficile [9] = experiment: Antimicrobial activity against Clostridioides difficile NR-32895 P19 assessed as reduction in microbial growth after 48 hrs by broth microdilution method; format: functional; method in brief: as §1
Clostridioides difficile [10] = experiment: Antimicrobial activity against Clostridioides difficile NR-32891 P13 assessed as reduction in microbial growth after 48 hrs by broth microdilution method; format: functional; method in brief: as §1
Lactobacillus gasseri = experiment: Antibacterial activity against Lactobacillus gasseri HM-400 assessed as reduction in microbial growth after 48 hrs by broth microdilution method; method in brief: as §2
Lactobacillus crispatus [11] = experiment: Antibacterial activity against Lactobacillus crispatus HM-371 assessed as reduction in microbial growth after 48 hrs by broth microdilution method; method in brief: as §2
Lactobacillus crispatus [12] = experiment: Antibacterial activity against Lactobacillus crispatus HM-103 assessed as reduction in microbial growth after 48 hrs by broth microdilution method; method in brief: as §2
Bacteroides fragilis [13] = experiment: Antibacterial activity against Bacteroides fragilis HM-711 assessed as reduction in microbial growth after 48 hrs by broth microdilution method; format: organism-based; method in brief: as §2
Escherichia coli = experiment: Antimicrobial activity against Escherichia coli JW55031 harboring TolC mutant assessed as reduction in microbial growth after 48 hrs by CLSI based broth microdilution method; format: functional
Method in brief: (§3)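 CLSI broth microdilution: strains were grown aerobically overnight on tryptone soy agar at 37°C. A 0.5 McFarland suspension was diluted to ~5 × 10^5 CFU/mL in cation-adjusted Mueller-Hinton broth (E. coli) or tryptone soy broth (enterococci), and agents were serially diluted.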

Enterococcus faecalis = experiment: Antimicrobial activity against vancomycin-resistant Enterococcus […] ATCC 51299 assessed as reduction in microbial growth after 48 hrs by CLSI based broth microdilution method; format: functional; method in brief: as §3
Enterococcus faecium = experiment: Antimicrobial activity against vancomycin-resistant Enterococcus faecium ATCC 700221 assessed as reduction in microbial growth after 48 hrs by CLSI based broth microdilution method; format: functional; method in brief: as §3
Clostridioides difficile [14] = experiment: Antibacterial activity against Clostridioides difficile ATCC 43255 infected in CDI mouse model assessed as survival rate at 10 mg/kg, po for 5 days relative to control; format: functional; conditions: ATCC 43255, po, 120 h, time 5 day
Clostridioides difficile [15] = experiment: Antibacterial activity against Clostridioides difficile ATCC 43255 infected in CDI mouse model assessed as bacterial recurrence at 10 mg/kg, po for 5 days and measured on day 21 relative to control; format: functional; conditions: time 21 day
Clostridioides difficile [16] = experiment: Antimicrobial activity against Clostridioides difficile ATCC 43255 assessed as drug resistance by measuring frequency of mutation at 15 times of MIC after 48 hrs; format: functional
Clostridioides difficile [17] = experiment: Antimicrobial activity against Clostridioides difficile ATCC 43255 assessed as drug resistance by measuring frequency of mutation at 20 times of MIC after 48 hrs; format: functional

## CN1CC[C@H](c2c(O)cc(O)c3c(=O)cc(-c4ccccc4)oc23)[C@H](O)C1
[1]
  pIC50: 5.62

## O=C(Nc1nnc(-c2ccccc2F)o1)c1ccc(SC(F)(F)F)cc1
Clostridioides difficile [2]
  MIC: 10.4 µM

## CCc1c(Cl)c(O)c(Cl)c(O)c1C(=O)O[C@H]1[C@H](O)[C@H](OC)[C@H](OC/C2=C\C=C\C[C@H](O)/C(C)=C/[C@H](CC)[C@@H](O[C@@H]3OC(C)(C)[C@@H](OC(=O)C(C)C)[C@H](O)[C@@H]3O)/C(C)=C/C(C)=C/C[C@@H]([C@@H](C)O)OC2=O)O[C@@H]1C [FIDAXOMICIN]
Bacteroides fragilis [3]
  MIC: > 60.5 µM
Clostridioides difficile [4]
  MIC: 0.01 µM
Clostridioides difficile [5]
  MIC: 0.03 µM
Clostridioides difficile [6]
  MIC: 0.06 µM
Phocaeicola dorei
  MIC: > 60.5 µM
Clostridioides difficile [7]
  MIC: 0.01 µM
Clostridioides difficile [8]
  MIC: 0.06 µM
Clostridioides difficile [9]
  MIC: 0.03 µM
Clostridioides difficile [10]
  MIC: 0.01 µM
Lactobacillus gasseri
  MIC: > 60.5 µM
Lactobacillus crispatus [11]
  MIC: > 60.5 µM
Lactobacillus crispatus [12]
  MIC: > 60.5 µM
Bacteroides fragilis [13]
  MIC: > 60.5 µM
Clostridioides difficile [2]
  MIC: 0.06 µM

## CC(C)c1ccc(-c2nnc(NC(=O)c3ccc(SC(F)(F)F)cc3)o2)cc1
Clostridioides difficile [2]
  MIC: 314 µM

## O=C(Nc1nnc(-c2ccc(Cl)cc2)o1)c1ccc(SC(F)(F)F)cc1
Clostridioides difficile [2]
  MIC: 5 µM

## GENTAMICIN
Escherichia coli
  MIC: 0.52 µM

## O=C(Nc1nnc(-c2ccccc2)o1)c1ccc(SC(F)(F)F)cc1
Clostridioides difficile [2]
  MIC: 5.5 µM

## O=C(Nc1nnc(-c2ccc(F)cc2)o1)c1ccc(SC(F)(F)F)cc1
Clostridioides difficile [2]
  MIC: 10.4 µM

## O=C(Nc1nnc(-c2cccc(F)c2)o1)c1ccc(SC(F)(F)F)cc1
Clostridioides difficile [2]
  MIC: 0.08 µM

## O=C(Nc1nnc(-c2ccc(Cl)cc2Cl)o1)c1ccc(SC(F)(F)F)cc1
Clostridioides difficile [2]
  MIC: 0.07 µM

## O=C(Nc1nnc(-c2cccc(C(F)(F)F)c2)o1)c1ccc(SC(F)(F)F)cc1
Clostridioides difficile [2]
  MIC: 0.04 µM

## Cc1ccc(-c2nnc(NC(=O)c3ccc(SC(F)(F)F)cc3)o2)cc1
Clostridioides difficile [2]
  MIC: 10.5 µM

## CC(=O)NC[C@H]1CN(c2ccc(N3CCOCC3)c(F)c2)C(=O)O1 [LINEZOLID]
Enterococcus faecalis
  MIC: 3 µM
Enterococcus faecium
  MIC: 3 µM
Escherichia coli
  MIC: 47.4 µM

## COc1ccc(Cl)cc1-c1nnc(NC(=O)c2ccc(SC(F)(F)F)cc2)o1
Clostridioides difficile [2]
  MIC: 4.7 µM

## O=C(Nc1nnc(-c2cccc(Cl)c2)o1)c1ccc(SC(F)(F)F)cc1
Clostridioides difficile [2]
  MIC: 0.08 µM

## O=C(Nc1nnc(-c2cccs2)o1)c1ccc(SC(F)(F)F)cc1
Clostridioides difficile [2]
  MIC: 1.4 µM

## O=C(Nc1nnc(-c2ccccn2)o1)c1ccc(SC(F)(F)F)cc1
Clostridioides difficile [2]
  MIC: 21.8 µM

## O=C(Nc1nnc(-c2ccc(C(F)(F)F)cc2)o1)c1ccc(SC(F)(F)F)cc1
Clostridioides difficile [2]
  MIC: 0.29 µM

## O=C(Nc1nnc(-c2ccccc2Cl)o1)c1ccc(SC(F)(F)F)cc1
Clostridioides difficile [2]
  MIC: 10 µM

## Cc1ncc([N+](=O)[O-])n1CCO [METRONIDAZOLE]
Bacteroides fragilis [3]
  MIC: 11.68 µM
Clostridioides difficile [4]
  MIC: 1.46 µM
Clostridioides difficile [5]
  MIC: 0.7 µM
Clostridioides difficile [6]
  MIC: 1.46 µM
Enterococcus faecalis
  MIC: > 374 µM
Phocaeicola dorei
  MIC: 5.84 µM
Clostridioides difficile [7]
  MIC: 1.46 µM
Clostridioides difficile [8]
  MIC: 0.7 µM
Enterococcus faecium
  MIC: > 374 µM
Clostridioides difficile [9]
  MIC: 1.46 µM
Clostridioides difficile [10]
  MIC: 0.7 µM
Lactobacillus gasseri
  MIC: > 373.9 µM
Lactobacillus crispatus [11]
  MIC: > 373.9 µM
Lactobacillus crispatus [12]
  MIC: > 373.9 µM
Bacteroides fragilis [13]
  MIC: 5.84 µM
Clostridioides difficile [2]
  MIC: 1.46 µM

## CN[C@H](CC(C)C)C(=O)N[C@H]1C(=O)N[C@@H](CC(N)=O)C(=O)N[C@H]2C(=O)N[C@H]3C(=O)N[C@H](C(=O)N[C@H](C(=O)O)c4cc(O)cc(O)c4-c4cc3ccc4O)[C@H](O)c3ccc(c(Cl)c3)Oc3cc2cc(c3O[C@@H]2O[C@H](CO)[C@@H](O)[C@H](O)[C@H]2O[C@H]2C[C@](C)(N)[C@H](O)[C@H](C)O2)Oc2ccc(cc2Cl)[C@H]1O [VANCOMYCIN]
Bacteroides fragilis [3]
  MIC: 22.1 µM
Clostridioides difficile [4]
  MIC: 0.7 µM
Clostridioides difficile [5]
  MIC: 0.4 µM
Clostridioides difficile [6]
  MIC: 0.2 µM
Enterococcus faecalis
  MIC: > 44.2 µM
Phocaeicola dorei
  MIC: 44.2 µM
Clostridioides difficile [7]
  MIC: 0.7 µM
Clostridioides difficile [8]
  MIC: 0.7 µM
Clostridioides difficile [14]
  survival at 10 mg/kg: 100%
Clostridioides difficile [9]
  MIC: 0.7 µM
Clostridioides difficile [10]
  MIC: 0.4 µM
Lactobacillus gasseri
  MIC: <= 0.7 uM
Lactobacillus crispatus [11]
  MIC: 1.4 µM
Clostridioides difficile [15]
  Activity: 83.3%
Clostridioides difficile [16]
  Activity: <1.1 10^-9No_unit
Lactobacillus crispatus [12]
  MIC: 1.4 µM
Clostridioides difficile [17]
  Activity: <1.1 10^-9No_unit
Escherichia coli
  MIC: > 44.2 µM
Bacteroides fragilis [13]
  MIC: 44.2 µM
Clostridioides difficile [2]
  MIC: 0.7 µM

## COc1ccc(-c2nnc(NC(=O)c3ccc(SC(F)(F)F)cc3)o2)cc1
Clostridioides difficile [2]
  MIC: 10.1 µM

## COc1cccc(-c2nnc(NC(=O)c3ccc(SC(F)(F)F)cc3)o2)c1
Clostridioides difficile [2]
  MIC: 10.1 µM
